Here are results for 5 compounds from publication PMC4484650 (Drug Design, Development and Therapy, 2015).

Each structure is given as a SMILES string. “And” between values parts separate entries of the source, which are not always exact repeats. Equal values may be shown once. Read-outs that look alike come from different tables or passages of the source.

A word on the AUC(0-inf): it is the area under the concentration-time curve extrapolated to infinity. In general, AUC(0-t) refers to the area under the concentration-time curve up to a stated or last time point. Broadly, the Cmax is the peak of the concentration-time curve. As a reminder, the Tmax is the time at which the peak concentration occurs. The term half-life denotes how long it takes for the measured level to halve.

For series [1] the following is noted: cited from earlier work; for half-life (T1/2): humans.
Series [2] relates to plasma proteins. The settings on record: cited from earlier work.
The nature of series [3]: Rat plasma PK and plasma metabolite profile after oral [14C]-levomilnacipran. In kind it is in vivo, Sprague Dawley rats. The gist of the method: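 Male Sprague Dawley rats were gavaged with 50 mg/kg [14C]-test compound. Aortic blood was drawn under isoflurane into lithium heparin, three rats per time, from 0.25 to 72 h (second study: 1–10 h). Plasma radioactivity was counted by liquid scintillation. Parent and N-desethyl metabolite were measured by LC–MS/MS (1–500 ng/mL), and conjugates after β-glucuronidase/sulfatase deconjugation. Cmax and AUC came from non-compartmental analysis.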

Series [4] is described as follows: Rat mass balance and urine metabolite profile. In kind it is in vivo, Sprague Dawley rats. Conditions: rat (Sprague Dawley), 50 mg/kg, urine 0–24 hours. The gist of the method: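 Sprague Dawley rats received 50 mg/kg [14C]-test compound by gavage in ultrapure water. Urine, feces and cage wash were collected from 3 males and 3 females pre-dose and at 0–8, 8–24, 24–48 and 48–72 h. A second study collected urine from 3 males to 24 h. Radioactivity was counted by liquid scintillation as % of dose. Urinary analytes were measured by LC–MS/MS (50–24,750 ng/mL), with and without deconjugation (15 h, 37°C).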

Series [5] can be described thus: Monkey mass balance and urine metabolite profile. Conditions: 30 mg/kg, urine 0–24 hours. In kind it is in vivo, Macaca fascicularis monkeys.
Series [6] is described as follows: Human mass balance and urine metabolite profile. In kind it is in vivo, human (healthy men). Conditions: 60 mg, urine 0–120 hours. A digest of the protocol: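 Open-label single-centre study in healthy young men. Each took one oral 5 mL solution of 60 mg [14C]-test compound (3.7 MBq), about 30 min after starting breakfast. Urine was collected in intervals to 120 h and feces in 24-h intervals to 120 h. Radioactivity was read by liquid scintillation and reported as % of dose. Urinary analytes were measured by LC–MS/MS (1–5,000 ng/mL) before and after β-glucuronidase/sulfatase deconjugation (15 h, 37°C).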

The format of series [7] is in vivo, human (healthy men). Conditions: human.
Setting [8] is: Sprague Dawley, rat, plasma, po, 50 mg/kg.

On to `COc1ccc(C(CN(C)C)C2(O)CCCCC2)cc1` (stereo not drawn) [venlafaxine], for which, in series [1], the “half-life (T1/2)” value was 5 h. Further, in series [2], the plasma protein binding is on record as 27%.
On to `CN(C)CC(c1ccc(O)cc1)C1(O)CCCCC1` (stereo not drawn) [desvenlafaxine], for which, in series [1], the “Urinary excretion as unchanged (parent) drug” value is 45% and the “half-life (T1/2)” value is 11 h. Further, the plasma protein binding in series [2] was 30%.
On to `CNCC[C@H](Oc1cccc2ccccc12)c1cccs1` [duloxetine], for which, in series [1], the “Urinary excretion as unchanged (parent) drug” value is given as “less than 1%” and the “half-life (T1/2)” value is 12 h. Also, the plasma protein binding result in series [2] is on record as “greater than 90%”.
As to `CCN(CC)C(=O)C1(c2ccccc2)CC1CN` (stereo not drawn) [milnacipran], the “half-life (T1/2)” value in series [1] was 8 h. The plasma protein binding in series [2] is reported as 13%.
For `CCN(CC)C(=O)[C@@]1(c2ccccc2)C[C@H]1CN` [Levomilnacipran, levomilnacipran], the total exposure AUC(0-inf) in series [3] (setting [8]) amounted to 16600 ng·h/mL; in series [7] (male, plasma, po, 60 mg) it was 2090 ng·h/mL. Also, the AUC(0-t) in series [3] (setting [8]) came out at 16600 ng·h/mL; in series [7] (male, plasma, po, 60 mg) it was 2060 ng·h/mL. For the same compound, the Cmax turned out to be 8060 ng/mL in series [3] (setting [8]) and 179 ng/mL in series [7] (male, plasma, po, 60 mg). In addition, the Tmax in series [3] (setting [8]) is 0.5 h; in series [7] (male, plasma, po, 60 mg), 2.75 h. Besides, the “Share of circulating total radioactivity” value in series [3] (male rats, 50 mg/kg oral) was “about 60%”. In addition, the “Mean urinary excretion of compound” value was 40.2 % of administered dose in series [4]; 35.5 % of administered dose in series [5]; 58.4 % of administered dose in series [6]; 58.4 % of administered dose and 58 % of administered dose in series [6] (listed as levomilnacipran). In addition, in series [7] (60 mg oral), the “Contribution to total radioactivity plasma exposure (area under the curve)” value is 45.1%. Moreover, in series [7] (from average peak plasma concentrations), the “Contribution to total plasma radioactivity at peak plasma levels” value is given as 61.0%. For the same compound, the “Share of total plasma radioactivity” value in series [7] (within 12 hours of dosing) is 52.9%. The half-life in series [7] (male, plasma, po, 60 mg) is 10.4 h.
